Data as given in ChEMBL document CHEMBL5154634, “A Modular Synthetic Route Involving N-Aryl-2-nitrosoaniline Intermediates Leads to a New Series of 3-Substituted Halogenated Phenazine Antibacterial Agents” (J Med Chem, 2021).
Converted amounts (≈) assume the structure as drawn. The source made the active and inactive calls. The rule behind the calls is not given here.

Key:
Staphylococcus aureus [1] = assay: Antibacterial activity against methicillin-resistant Staphylococcus aureus BAA-1707 assessed as bacterial growth inhibition incubated for 16 hrs by broth microdilution susceptibility test; format: functional
Method in brief: (§1)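 CLSI broth microdilution with 11 twofold dilutions (0.05–50 μM). About 10^5 cells per well from a log-phase culture. DMSO vehicle up to 0.5% v/v. At least three independent experiments.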

Staphylococcus aureus [2] = assay: Antibacterial activity against methicillin-resistant Staphylococcus aureus BAA-44 assessed as bacterial growth inhibition incubated for 16 hrs by broth microdilution susceptibility test; format: functional
Method in brief: (§2)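 CLSI broth microdilution with 11 twofold dilutions (0.05–50 μM). Medium was LB for the staphylococci and BHI for VRE 700221. About 10^5 cells per well from a log-phase culture. […] DMSO vehicle up to 0.5% v/v. At least three independent experiments.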

[3] = system: Staphylococcus epidermidis; assay: Antibacterial activity against methicillin-resistant Staphylococcus epidermidis ATCC 35984 assessed as bacterial growth inhibition incubated for 16 hrs by broth microdilution susceptibility test; format: functional; method in brief: as §1
Enterococcus faecium [4] = assay: Antibacterial activity against vancomycin-resistant Enterococcus faecium ATCC 700221 assessed as bacterial growth inhibition incubated for 16 hrs by broth microdilution susceptibility test; format: functional; method in brief: as §2
Enterococcus faecalis [5] = assay: Antibacterial activity against Enterococcus faecalis OG1RF ATCC 47077 assessed as bacterial growth inhibition incubated for 16 hrs by broth microdilution susceptibility test; format: functional
[6] = system: Mycobacterium tuberculosis; assay: Antibacterial activity against Mycobacterium tuberculosis H37Ra ATCC 25177 assessed as bacterial growth inhibition incubated for 7 days by absorbance based analysis; format: functional; conditions: H37Ra ATCC 25177, 168 h, time 7 day
Method in brief: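 H37Ra grown 2 weeks in Middlebrook 7H9, then diluted to OD600 0.01. Compounds added in twofold dilutions, final 0.024–50 μM, with 0.5% DMSO and streptomycin as positive control. Incubated 7 days at 37 °C. MIC is the lowest concentration with no growth, with OD600 recorded. At least three independent experiments.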

[7] = system: Mycobacterium tuberculosis; assay: Antibacterial activity against Mycobacterium tuberculosis CDC1551 assessed as bacterial growth inhibition incubated for 5 days by luminescence based analysis; format: functional; conditions: CDC1551, 120 h, time 5 day
Method in brief: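 Bioluminescent Mtb-lux CDC1551 reporter grown in Middlebrook 7H9 with 0.05% Tween 80, 10% OADC and kanamycin to OD600 0.4–0.8, then diluted to OD600 0.02. Added to twofold drug dilutions (0.003–200 μM). Incubated 5 days at 37 °C, 5% CO2. Luminescence read against 1% DMSO and 10 μM rifampicin controls to give % growth inhibition. MIC taken from a modified Gompertz fit.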

HeLa = assay: Cytotoxicity against human HeLa cells assessed as reduction in cell viability incubated for 24 hrs by LDH release assay; format: toxicity, cell-based
Method in brief: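 HeLa cells in DMEM with 10% FBS, treated at 70–80% confluence with 25, 50 and 100 μM for 24 h. LDH in supernatant measured by 30 min reaction at room temperature, then stop solution and absorbance at 490 nm. Controls: 2% Triton X-100 (maximum), medium only, DMSO vehicle. Three independent experiments.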

J774 = assay: Cytotoxicity against mouse J774 cells assessed as reduction in cell viability […] by Alamar blue assay; format: toxicity, cell-based
HepG2 = assay: Cytotoxicity against human HepG2 cells assessed as reduction in cell viability […] by Alamar blue assay; format: toxicity, cell-based
Staphylococcus aureus [8] = assay: Bactericidal activity against methicillin-resistant Staphylococcus aureus BAA-1707 planktonic cells assessed as planktonic eradication incubated for 24 hrs followed by incubation for overnight in fresh medium by Calgary biofilm device assay; format: functional
Method in brief: (§3)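 Calgary biofilm device. Biofilms grown 24 h at 37 °C in TSB with 0.5% glucose, then challenged 24 h with twofold compound dilutions. 20 μL of challenge medium transferred into fresh TSB with 0.5% glucose and incubated overnight at 37 °C. MBC is the concentration with no visible turbidity. At least three independent experiments.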

Staphylococcus aureus [9] = assay: Antibiofilm activity against methicillin-resistant Staphylococcus aureus BAA-1707 biofilms assessed as biofilm eradication incubated for 24 hrs followed by incubation for 24 hrs in fresh medium by Calgary biofilm device assay; format: functional
Method in brief: (§4)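 Calgary biofilm device. Mid-log culture diluted 1000-fold in TSB with 0.5% glucose; biofilms grown on pegs 24 h at 37 °C. Pegs washed and challenged with twofold compound dilutions for 24 h at 37 °C, then moved to fresh medium for 24 h. MBEC is the lowest concentration leaving wells non-turbid. At least three independent experiments.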

[10] = system: Staphylococcus epidermidis; assay: Bactericidal activity against methicillin-resistant Staphylococcus epidermidis ATCC 35984 planktonic cells assessed as planktonic eradication incubated for 24 hrs followed by incubation for overnight in fresh medium by Calgary biofilm device assay; format: functional; method in brief: as §3
[11] = system: Staphylococcus epidermidis; assay: Antibiofilm activity against methicillin-resistant Staphylococcus epidermidis ATCC 35984 biofilms assessed as biofilm eradication incubated for 24 hrs followed by incubation for 24 hrs in fresh medium by Calgary biofilm device assay; format: functional; method in brief: as §4
Enterococcus faecium [12] = assay: Bactericidal activity against methicillin-resistant vancomycin-resistant Enterococcus faecium ATCC 700221 planktonic cells assessed as planktonic eradication incubated for 24 hrs followed by incubation for overnight in fresh medium by Calgary biofilm device assay; format: functional; method in brief: as §3
Enterococcus faecium [13] = assay: Antibiofilm activity against methicillin-resistant vancomycin-resistant Enterococcus faecium ATCC 700221 biofilms assessed as biofilm eradication incubated for 24 hrs followed by incubation for 24 hrs in fresh medium by Calgary biofilm device assay; format: functional; method in brief: as §4
Enterococcus faecalis [14] = assay: Bactericidal activity against […] Enterococcus faecalis OG1RF ATCC 47077 planktonic cells assessed as planktonic eradication incubated for 24 hrs followed by incubation for overnight in fresh medium by Calgary biofilm device assay; format: functional
Method in brief: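 Calgary biofilm device in BHI. Biofilms grown 24 h at 37 °C and challenged 24 h with twofold compound dilutions. Challenge medium subcultured 1:10 into fresh BHI overnight at 37 °C. MBC is the concentration with no turbidity. At least three independent experiments.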

Erythrocyte = assay: Hemolytic activity against human RBC at 200 uM measured after 1 hr; format: toxicity, cell-based
Method in brief: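 2% hRBCs exposed to compound at 200 μM final, added from DMSO stock, for 1 h at 37 °C. Supernatant OD read at 405 nm. Hemolysis normalized between DMSO (0%) and Triton X (100%); three independent experiments.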

Staphylococcus aureus [15] = assay: Antibiofilm activity against methicillin-resistant Staphylococcus aureus BAA-1707 biofilms assessed as reduction of viable biofilm cells at MBEC measured by CBD assay; format: functional
Method in brief: (§5)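 After the Calgary biofilm device assay, treated and untreated pegs were removed, sonicated 30 min in PBS and plated for CFU per peg. Log10 reduction of viable biofilm cells at the MBEC determined by comparison with untreated pegs. At least three independent experiments.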

[16] = system: Staphylococcus epidermidis; assay: Antibiofilm activity against methicillin-resistant Staphylococcus epidermidis ATCC 35984 biofilms assessed as reduction of viable biofilm cells at MBEC measured by CBD assay; format: functional; method in brief: as §5
[17] = Binding affinity to Fe2+ assessed as compound-Fe2+ complex formation by UV-vis spectroscopy
[18] = Dissociation constant, pKa of the compound at 125 uM by UV-vis spectrophotometric analysis; format: physicochemical
Method in brief: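 Compound at 125 μM final in phosphate buffers (KH₂PO₄/Na₂HPO₄) in 1:1 water/methanol, pH 4.07–9.66; ammonium hydroxide added for pH above 9.80. UV-vis scans 200–800 nm to find λmax of phenol and phenolate forms. Absorbance at each λmax plotted against pH.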

Staphylococcus aureus [19] = assay: Antibacterial activity against methicillin-resistant Staphylococcus aureus clinical isolate 1 assessed as bacterial growth inhibition; format: functional
Staphylococcus aureus [20] = assay: Antibacterial activity against methicillin-resistant Staphylococcus aureus clinical isolate 2 assessed as bacterial growth inhibition; format: functional
Staphylococcus aureus [21] = assay: Antibacterial activity against methicillin-resistant Staphylococcus aureus 129 assessed as bacterial growth inhibition; format: functional
Staphylococcus aureus [22] = assay: Antibacterial activity against methicillin-resistant Staphylococcus aureus 147 assessed as bacterial growth inhibition; format: functional
Staphylococcus aureus [23] = assay: Antibacterial activity against methicillin-resistant Staphylococcus aureus 138 assessed as bacterial growth inhibition; format: functional
Staphylococcus aureus [24] = assay: Antibacterial activity against methicillin-resistant Staphylococcus aureus 156 assessed as bacterial growth inhibition; format: functional
Staphylococcus aureus [25] = assay: Antibiofilm activity against methicillin-resistant Staphylococcus aureus BAA-1707 biofilms assessed as biofilm killing at MBEC measured by CBD assay; format: functional
[26] = system: Staphylococcus epidermidis; assay: Antibiofilm activity against methicillin-resistant Staphylococcus epidermidis ATCC 35984 biofilms assessed as biofilm killing at 3.13 uM measured by CBD assay; format: functional
[27] = system: Staphylococcus epidermidis; assay: Antibiofilm activity against methicillin-resistant Staphylococcus epidermidis ATCC 35984 biofilms assessed as reduction of viable biofilm cells at 3.13 uM measured by CBD assay; format: functional

Oc1c(Br)c(Cl)c(Br)c2nc3c(Cl)cc(Cl)cc3nc12
MIC (Staphylococcus aureus [1]): 0.59 µM (≈ 0.27 µg/mL) | MIC (Staphylococcus aureus [2]): 0.15 µM (≈ 0.0686 µg/mL) | MIC [3]: ≤ 0.05 µM | MIC (Enterococcus faecium [4]): 0.08 µM (≈ 0.0366 µg/mL) | MIC (Enterococcus faecalis [5]): 0.3 µM (≈ 0.137 µg/mL) | MIC [6]: 6.25 µM (≈ 2.86 µg/mL) | MIC [7]: 0.8 µM (≈ 0.366 µg/mL) | IC50 (HeLa): > 100 µM | IC50 (J774): > 200 µM | IC50 (HepG2): > 200 µM | MBC (Staphylococcus aureus [8]): 1.56 µM (≈ 0.713 µg/mL) | MBEC (Staphylococcus aureus [9]): 3.13 µM | MBC [10]: 0.59 µM (≈ 0.27 µg/mL) | MBEC [11]: 0.3 µM | MBC (Enterococcus faecium [12]): 0.39 µM (≈ 0.178 µg/mL) | MBEC (Enterococcus faecium [13]): 0.2 µM | MBC (Enterococcus faecalis [14]): 3.13 µM (≈ 1.43 µg/mL) | Activity (Erythrocyte): <= 1% | Activity (Staphylococcus aureus [15]): 3.03 log10CFU | Activity [16]: 3.18 log10CFU | Activity [17]: Active | pKa at 125 µM [18]: 6.07 | MIC (Staphylococcus aureus [19]): 0.47 µM (≈ 0.215 µg/mL) | MIC (Staphylococcus aureus [20]): 0.47 µM (≈ 0.215 µg/mL) | MIC (Staphylococcus aureus [21]): 0.47 µM (≈ 0.215 µg/mL) | MIC (Staphylococcus aureus [22]): 0.47 µM (≈ 0.215 µg/mL) | MIC (Staphylococcus aureus [23]): 0.47 µM (≈ 0.215 µg/mL) | MIC (Staphylococcus aureus [24]): 0.47 µM (≈ 0.215 µg/mL) | Activity (Staphylococcus aureus [25]): 99.9% | Activity [26]: 99.999% | Activity [27]: 5 log10CFU
